# Reference: ChEMBL document CHEMBL2040790 (Bioorg Med Chem Lett, 2012)
# Active and inactive are the calls of the source. The rule behind the calls is not given here.
# How the values were obtained:
# Vaccinia virus [1] = experiment: Antiviral activity against Vaccinia virus; assay type: functional, organism-based; conditions: Orthopoxvirus vaccinia
# La Crosse virus [2] = experiment: Antiviral activity against La Crosse virus infected in african green monkey Vero cells assessed as inhibition of virus-induced cytopathic effect by fluorometric analysis; assay type: functional, organism-based
# La Crosse virus [3] = experiment: Antiviral activity against La Crosse virus infected in african green monkey Vero cells assessed as inhibition of virus-induced cytopathic effect at 25 uM during single experiment set up by fluorometric analysis; assay type: functional, organism-based
# Vaccinia virus [4] = experiment: Antiviral activity against Vaccinia virus at 25 uM during one experiment of multiple experiment set up; assay type: functional, organism-based; conditions: Orthopoxvirus vaccinia
# La Crosse virus [5] = experiment: Antiviral activity against La Crosse virus infected in african green monkey Vero cells assessed as inhibition of virus-induced cytopathic effect at 5 uM after 4 days by spectrophotometric analysis; assay type: functional, organism-based
# How it was run: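 Primary screen run at one fixed concentration of 5 μM. Compounds active at that level were then carried into dose-response testing (0.009–25 μM) against RVFV and LACV.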
# Rift Valley fever virus = experiment: Antiviral activity against Rift Valley fever virus at 5 uM; assay type: functional, organism-based
# How it was run: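 Single-concentration primary screen at 5 μM. Molecules active there and bearing viable scaffolds were then taken into concentration-response testing over 0.009–25 μM.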
# Ebolavirus = experiment: Antiviral activity against Ebola virus; assay type: functional
# [6] = tested on: Human immunodeficiency virus 1; experiment: Antiviral activity against Human immunodeficiency virus 1; assay type: functional, organism-based
# Tacaribe virus = experiment: Antiviral activity against Tacaribe virus; assay type: functional, organism-based; conditions: Mammarenavirus tacaribeense
# [7] = tested on: Mammarenavirus choriomeningitidis; experiment: Antiviral activity against Lymphocytic choriomeningitis virus; assay type: functional
# [8] = tested on: Encephalomyocarditis virus; experiment: Antiviral activity against Encephalomyocarditis virus; assay type: functional, organism-based
# Sindbis virus = experiment: Antiviral activity against Sindbis virus; assay type: functional, organism-based
# Dengue virus = experiment: Antiviral activity against Dengue virus; assay type: functional, organism-based
# [9] = tested on: Orthohantavirus andesense; experiment: Antiviral activity against Andes virus; assay type: functional
# [10] = tested on: Respiratory syncytial virus; experiment: Antiviral activity against Respiratory syncytial virus; assay type: functional, organism-based
# [11] = tested on: unidentified influenza virus; experiment: Antiviral activity against influenza virus; assay type: functional, organism-based
# Vaccinia virus [12] = experiment: Antiviral activity against Vaccinia virus at 25 uM during single experiment set up; assay type: functional, organism-based; conditions: Orthopoxvirus vaccinia
# Vero = experiment: Cytotoxicity against african green monkey Vero cells; assay type: cell-based; conditions: chlorocebus sabaeus
# La Crosse virus [13] = experiment: Antiviral activity against La Crosse virus infected in african green monkey Vero cells assessed as inhibition of virus-induced cytopathic effect during single experiment set up by fluorometric analysis; assay type: functional, organism-based
# [14] = Solubility of the compound in water; assay type: physicochemical
# [15] = Solubility of the compound in simulated gastric fluid; assay type: physicochemical
# [16] = Solubility of the compound in Caco2 transport buffer; assay type: physicochemical, Caco-2
# Vaccinia virus [17] = experiment: Antiviral activity against Vaccinia virus during single experiment set up; assay type: functional, organism-based; conditions: Orthopoxvirus vaccinia
Structure (SMILES),EC50 (Vaccinia virus [1]),EC50 (La Crosse virus [2]),further results
Cc1ccc(Cl)c(NC(=S)NC(=O)c2ccc(C(C)(C)C)cc2)c1,0.66 µM,1.67 µM,Activity (La Crosse virus [3]): inactive
COc1cc(NC(=S)NC(=N)c2ccc(C(C)(C)C)cc2)ccc1NC(=O)c1ccccc1Cl,7.64 µM,3.01 µM,Activity (Vaccinia virus [4]): inactive
COc1cc(NC(=S)NC(=O)c2ccc(C(C)(C)C)cc2)ccc1NC(=O)c1ccccc1Cl,0.25 µM,0.27 µM,Activity (La Crosse virus [5]): Active; Activity (Rift Valley fever virus): Active; Activity (Ebolavirus): Active; Activity [6]: Active; Activity (Tacaribe virus): Active; Activity [7]: Active; Activity [8]: Active; Activity (Sindbis virus): Active; Activity (Dengue virus): Active; Activity [9]: Active; Activity [10]: Active; Activity [11]: Active
CC(C)(C)c1ccc(C(=O)NC(=S)Nc2ccc(N3CCOCC3)cc2)cc1,> 25 µM,> 25 µM,Activity (Vaccinia virus [12]): inactive; Activity (La Crosse virus [3]): inactive; Activity (Vero): Toxic
CNc1cccc(C(=O)Nc2ccc(NC(=S)NC(=O)c3ccc(C(C)(C)C)cc3)cc2OC)c1.Cl,1.63 µM,> 25 µM,Activity (Vero): Toxic
Cc1c(Cl)cccc1NC(=S)NC(=O)c1ccc(C(C)(C)C)cc1,6.47 µM,0.919 µM,Activity (Vaccinia virus [12]): inactive; Activity (La Crosse virus [3]): inactive
CC(C)(C)c1ccc(C(=O)NC(=S)Nc2ccc(N3CCCCC3)cc2)cc1,> 25 µM,> 25 µM,Activity (Vaccinia virus [12]): inactive; Activity (La Crosse virus [3]): inactive; Activity (Vero): Toxic
COc1cc(NC(=S)NC(=O)c2ccc(C(C)(C)C)cc2)ccc1NC(=O)c1cccc(C(=O)O)c1,> 25 µM,,Activity (Vaccinia virus [12]): inactive; Activity (La Crosse virus [3]): inactive
COc1cc(NC(=S)NC(=O)c2ccc(C(C)(C)C)cc2)ccc1N,2.09 µM,1.69 µM,Activity (Vaccinia virus [12]): inactive; Activity (La Crosse virus [3]): inactive
COc1cc(NC(=S)NC(=O)c2ccc(C(C)(C)C)cc2)ccc1NC(=O)c1ccc(C(=O)O)cc1,> 25 µM,> 25 µM,Activity (Vaccinia virus [12]): inactive; Activity (La Crosse virus [3]): inactive
CC(C)(C)c1ccc(C(=O)NC(=S)Nc2ccccc2CN)cc1,> 25 µM,> 25 µM,EC50 (La Crosse virus [13]): 6.93 µM
CC(C)(C)c1ccc(C(=O)NC(=S)Nc2cc(Cl)ccc2Cl)cc1,2.42 µM,2.45 µM,Activity (Vaccinia virus [12]): inactive; Activity (La Crosse virus [3]): inactive
CC(C)(C)c1ccc(C(=O)NC(=S)Nc2ccc(N)cc2)cc1,4.41 µM,2.27 µM,Activity (Vaccinia virus [12]): inactive
CC(C)(C)c1ccc(C(=O)NC(=S)Nc2ccccc2Cl)cc1,0.35 µM,0.28 µM,Activity (La Crosse virus [5]): Active; Activity (Rift Valley fever virus): Active
CNc1ccc(C(=O)Nc2ccc(NC(=S)NC(=O)c3ccc(C(C)(C)C)cc3)cc2OC)cc1.Cl,0.81 µM,> 25 µM,Activity (Vaccinia virus [12]): inactive; Activity (Vero): Toxic
CNc1ccc(NC(=S)NC(=O)c2ccc(C(C)(C)C)cc2)c(Cl)c1.Cl,0.33 µM,0.24 µM,"solubility [14]: 0.2 µg/mL; solubility ([15]; simulated gastric fluid, read-out: solubility): 3.2 µg/mL; solubility [16]: 0.1 µg/mL"
Cc1cc(C)cc(NC(=S)NC(=O)c2ccc(C(C)(C)C)cc2)c1,3.48 µM,4.43 µM,Activity (La Crosse virus [3]): inactive
CC(C)(C)c1ccc(C(=O)NC(=S)Nc2ccc(CN3CCCCC3)cc2)cc1,> 25 µM,> 25 µM,Activity (Vaccinia virus [12]): inactive; Activity (La Crosse virus [3]): inactive; Activity (Vero): Toxic
CC(C)(C)c1ccc(C(=O)NC(=S)Nc2ccc(NC(=O)c3ccccc3)cc2)cc1,0.17 µM,0.15 µM,Activity (Vaccinia virus [12]): inactive; Activity (La Crosse virus [3]): inactive
CC(C)(C)c1ccc(C(=O)NC(=S)Nc2cc(C(C)(C)C)ccc2O)cc1,0.98 µM,3.42 µM,Activity (Vero): Toxic
CC(C)(C)c1ccc(C(=O)NC(=S)Nc2ccc(S(=O)(=O)Nc3nccs3)cc2)cc1,> 25 µM,> 25 µM,
CC(C)(C)c1ccc(C(=O)NC(=S)Nc2ccc(Nc3ccccc3)cc2)cc1,0.82 µM,1.7 µM,
COc1cc(NC(=S)NC(=O)c2ccc(C(C)(C)C)cc2)ccc1NC(=S)c1ccccc1Cl,0.99 µM,0.64 µM,
CC(C)(C)c1ccc(C(=O)NC(=S)Nc2ccc(Nc3cccnc3)cc2)cc1,24.5 µM,> 25 µM,

Structure (SMILES),EC50 (Vaccinia virus [1]),EC50 (La Crosse virus [2]),further results
COc1cc(NC(=S)NC(=O)c2ccc(C(C)(C)C)cc2)ccc1NC(N)=O,> 25 µM,4.86 µM,
COC(=O)c1cnc(NC(=S)NC(=O)c2ccc(C(C)(C)C)cc2)s1,> 25 µM,> 25 µM,
CC(C)(C)c1ccc(C(=O)NC(=S)Nc2ccccc2C(=O)O)cc1,> 25 µM,> 25 µM,EC50 (Vaccinia virus [17]): 2.29 µM
CC(C)(C)c1ccc(C(=O)NC(=S)Nc2cccc(N)c2)cc1,2.72 µM,2.19 µM,Activity (Vaccinia virus [12]): inactive
Cc1ccc(O)c(NC(=S)NC(=O)c2ccc(C(C)(C)C)cc2)c1,> 25 µM,> 25 µM,Activity (Vero): Toxic
CC(C)(C)c1ccc(C(=O)NC(=S)Nc2ccc([N+](=O)[O-])cc2)cc1,4.08 µM,> 25 µM,
CC(C)(C)c1ccc(C(=O)NC(=S)Nc2cccc(C(F)(F)F)c2Cl)cc1,1.83 µM,0.85 µM,
COc1ccc(-c2csc(NC(=S)NC(=O)c3ccc(C(C)(C)C)cc3)n2)cc1OC,> 25 µM,> 25 µM,
CC(C)(C)c1ccc(C(=O)NC(=S)Nc2ccc(CN3CCOCC3)cc2)cc1,> 25 µM,> 25 µM,Activity (Vaccinia virus [12]): inactive; Activity (La Crosse virus [3]): inactive; Activity (Vero): Toxic
Cc1ccccc1NC(=S)NC(=O)c1ccc(C(C)(C)C)cc1,0.83 µM,0.63 µM,
CN(C)c1ccc(NC(=S)NC(=O)c2ccc(C(C)(C)C)cc2)c(Cl)c1.Cl,3.26 µM,1.55 µM,"solubility ([15]; simulated gi fluid, BLD = below limit of detection): BLD"
COc1cc(NC(=S)NC(=O)c2ccc(C(C)(C)C)cc2)ccc1NCc1ccccc1Cl,0.34 µM,0.2 µM,
COc1cc(NC(=S)NC(=O)c2ccc(C(C)(C)C)cc2)ccc1NC(=O)CCCCN(C)C,> 25 µM,> 25 µM,
CC(C)(C)c1ccc(C(=O)NC(=S)Nc2ccccc2)cc1,5.57 µM,5.01 µM,Activity (La Crosse virus [3]): inactive
COc1cc(NC(=S)NC(=O)c2ccc(C(C)(C)C)cc2)ccc1NC(=O)c1ccc2nc[nH]c2c1,> 25 µM,> 25 µM,
COc1cc(NC(=S)NC(=O)c2ccc(C(C)(C)C)cc2)ccc1NC(=O)c1ccccn1,> 25 µM,> 25 µM,
CCN(C(=S)NC(=O)c1ccc(C(C)(C)C)cc1)c1ccc(NC(=O)c2ccccc2Cl)c(OC)c1,10.1 µM,> 25 µM,
COc1cc(NC(=S)NC(=O)c2ccc(C(C)(C)C)cc2)ccc1NC(=O)c1ncccn1,> 25 µM,> 25 µM,
COC(=O)CC(=O)Nc1ccc(NC(=S)NC(=O)c2ccc(C(C)(C)C)cc2)cc1OC,18.6 µM,> 25 µM,
CC(C)(C)c1ccc(C(=O)NC(=S)Nc2ccccc2N)cc1,> 25 µM,> 25 µM,
CC(=O)N1CCN(c2ccc(NC(=S)NC(=O)c3ccc(C(C)(C)C)cc3)cc2)CC1,> 25 µM,> 25 µM,Activity (Vaccinia virus [12]): inactive; Activity (La Crosse virus [3]): inactive; Activity (Vero): Toxic
CC(C)(C)c1ccc(C(=O)NC(=S)Nc2ccccn2)cc1,> 25 µM,> 25 µM,
CC(C)(C)c1ccc(C(=O)NC(=S)Nc2ccc(N)c(N)c2)cc1,> 25 µM,> 25 µM,EC50 (Vaccinia virus [17]): 7.78 µM
